The record followed here is ChEMBL document CHEMBL4673407, “Fragment-Based Discovery of Novel Allosteric MEK1 Binders” (ACS Med Chem Lett, 2021).

Series [1] in a line: Octanol-water partition coefficient, log D of the compound at pH 7.4 by shake flask method. It counts as physicochemical.
In series [2] the target is T1, Dual specificity mitogen-activated protein kinase kinase 1 (Homo sapiens, UniProt Q02750). The series can be described thus: Binding affinity to full length biotinylated 6His/Avi-tagged/Tev-fused human MEK1 expressed in Escherichia coli in absence of AMP-PNP by SPR assay.
For series [3], the target named is T1, Dual specificity mitogen-activated protein kinase kinase 1. Briefly: Binding affinity to full length biotinylated 6His/Avi-tagged/Tev-fused human MEK1 expressed in Escherichia coli in presence of AMP-PNP by SPR assay.
The nature of series [4]: Intrinsic clearance in rat hepatocytes. It counts as ADME, cell-based, Hepatocyte. The method, boiled down:
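Rat hepatocyte stability; intrinsic clearance expressed in μL/(min 1E6) cells.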

Series [5] in a line: Intrinsic clearance in human liver microsomes. It counts as ADME, Microsome. Conditions: read-out: CLH. The method, boiled down:
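Human liver microsomal stability; intrinsic clearance expressed in μL/(min mg).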

T1 sequence (Q02750 whole entry, the tested form may be a part): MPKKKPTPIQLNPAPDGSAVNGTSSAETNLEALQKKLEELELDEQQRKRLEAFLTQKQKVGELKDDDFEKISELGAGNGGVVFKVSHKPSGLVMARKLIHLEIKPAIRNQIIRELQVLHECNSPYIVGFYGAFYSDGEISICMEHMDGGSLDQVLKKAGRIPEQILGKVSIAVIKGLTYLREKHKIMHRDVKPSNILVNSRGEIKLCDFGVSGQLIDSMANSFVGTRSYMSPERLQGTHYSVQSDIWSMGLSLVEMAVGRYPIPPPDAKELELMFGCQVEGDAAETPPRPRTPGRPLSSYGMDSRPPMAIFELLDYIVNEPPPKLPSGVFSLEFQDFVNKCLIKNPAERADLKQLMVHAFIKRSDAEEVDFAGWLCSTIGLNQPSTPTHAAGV

Compound `O=C(CC1SCCNC1=O)Nc1ccc(Cl)cc1` (stereo not drawn) registered a logD in series [1] of 1.8. Also, the dissociation constant Kd in series [2] worked out at 14 µM; in series [3] it was 7.4 µM.
On the same counts, the results for `O=C(CC1SCCNC1=O)Nc1ccc(Cl)c(Cl)c1` (stereo not drawn) are 2.3, 87 µM and 65 µM.
Taken in the same sequence, the figures for `O=C(c1cccnc1)c1cc2ccccc2[nH]1` were 2.3, 59 µM and 65 µM.
`CC(=O)Nc1ccc2c(C(F)(F)F)cc(=O)oc2c1`: the pH-dependent lipophilicity (logD) in series [1] came out at 1.8.
Still for that read-out and setting: as for `O=C(CC1SCCNC1=O)Nc1ccc(OC(F)F)cc1` (stereo not drawn), the figure is 1.5.
The same measure, in the same setting: as for `COc1cccc(NC(=O)CC2SCCNC2=O)c1` (stereo not drawn), the figure is 1.
Same read-out and setting: as for `CCOc1ccc(NC(=O)CC2SCCNC2=O)cc1` (stereo not drawn), the figure is 1.3; as for `O=C(CC1SCCNC1=O)Nc1ccccc1` (stereo not drawn), 0.8.
Compound `COc1ccc(NC(=O)CC2SCCNC2=O)cc1F` (stereo not drawn) showed a logD in series [1] of 1.1.
Same read-out and setting: the figure for `O=C(CC1SCCNC1=O)Nc1ccc(F)cc1` (stereo not drawn) is 1.2.
The same measure, in the same setting: the figure for `COc1ccc(-c2cccc(=O)[nH]2)cc1` is 1.4.
Turning to `O=C(CC1SCCNC1=O)Nc1ccc(O)cc1` (stereo not drawn), in series [1], the log distribution coefficient (logD) was 0.1.
The same measure, in the same setting: the figure for `O=C(CC1SCCNC1=O)Nc1ccc2c(c1)OCO2` (stereo not drawn) is 0.9.
For `O=C(CC1SCCNC1=O)Nc1ccc(OC(F)(F)F)cc1` (stereo not drawn), in series [3], the Kd was greater than 1000 µM.
In the case of `CCN(C)c1cc(-c2ccccc2O)nc2nccn12`, in series [1], the pH-dependent lipophilicity (logD) stood at 2.9.
For `COc1ccc(N(C)C(=O)CC2SCCNC2=O)cc1` (stereo not drawn), the Kd in series [3] was greater than 1000 µM.
`COc1ccccc1NC(=O)CC1SCCNC1=O` (stereo not drawn) displayed a log distribution coefficient (logD) in series [1] of 0.8.
The compound `COc1ccc(C2CC(=O)NCCS2)cc1` (stereo not drawn) showed a log distribution coefficient (logD) in series [1] of 1.6.
The same measure, in the same setting: the figure for `O=c1[nH]ccc2nc(-c3ccccc3)cn12` is 2.
Regarding `COc1ccc(NC(=O)CC2SCCNC2=O)cc1` (stereo not drawn), the CLH in series [4] amounted to 34 µL/min. The microsomal CLint in series [5] turned out to be 8 µL/min/mg. The pH-dependent lipophilicity (logD) in series [1] is 0.8.
